Data published in ChEMBL document CHEMBL1914430, “Synthesis of some new 1,3,5-trisubstituted pyrazolines bearing benzene sulfonamide as anticancer and anti-inflammatory agents” (Bioorg Med Chem Lett, 2011).

Legend:
Format in all cases: functional
SNB-75 = test: Anticancer activity against human SNB75 cells after 48 hrs; conditions: SNB-75, 48 h
Method in brief: (§1)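 NCI 60-line panel protocol with a 48 h incubation. Per line: GI50 = concentration giving 50% decrease in net cell growth; TGI = total growth inhibition; LC50 = net 50% loss of initial cells. When the level was not reached or was exceeded, the value is given as greater or less than the highest or lowest concentration tested.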

OVCAR-4 = test: Anticancer activity against human OVCAR4 cells after 48 hrs; conditions: OVCAR-4, 48 h; method in brief: as §1
RPMI-8226 = test: Anticancer activity against human RPMI8226 cells after 48 hrs; conditions: RPMI-8226, 48 h; method in brief: as §1
NCI-H23 = test: Anticancer activity against human NCI-H23 cells after 48 hrs; conditions: NCI-H23, 48 h; method in brief: as §1
SF-268 = test: Anticancer activity against human SF268 cells after 48 hrs; conditions: SF-268, 48 h; method in brief: as §1
HOP-92 = test: Anticancer activity against human HOP92 cells after 48 hrs; conditions: HOP-92, 48 h
Method in brief: (§2)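 NCI Drug Evaluation Branch 60-cell-line screen across leukemia, melanoma, lung, colon, CNS, ovarian, renal, prostate and breast panels. The incubation period is 48 h. Parameters are derived from dose–response data: GI50 is the concentration giving 50% decrease in net growth, TGI is total growth inhibition, and LC50 is net 50% loss of initial cells. Values beyond the tested range are reported as greater or less than the maximum or minimum concentration.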

ACHN = test: Anticancer activity against human ACHN cells after 48 hrs; method in brief: as §2
OVCAR-3 = test: Anticancer activity against human OVCAR3 cells after 48 hrs; conditions: OVCAR-3, 48 h; method in brief: as §1
HCT-15 = test: Anticancer activity against human HCT15 cells after 48 hrs; conditions: HCT-15, 48 h; method in brief: as §2
UACC-62 = test: Anticancer activity against human UACC62 cells after 48 hrs; conditions: UACC-62, 48 h
Method in brief: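 NCI ~60 human tumour cell line panel with a 48 h incubation. GI50 is the concentration giving a 50% fall in net growth, TGI gives total growth inhibition, and LC50 gives a net 50% loss of initial cells. An effect not reached or exceeded is reported as greater or less than the highest or lowest concentration tested.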

IGROV-1 = test: Anticancer activity against human IGROV1 cells after 48 hrs; conditions: IGROV-1, 48 h; method in brief: as §2
SF-539 = test: Anticancer activity against human SF539 cells after 48 hrs; conditions: SF-539, 48 h; method in brief: as §1
BT-549 = test: Anticancer activity against human BT549 cells after 48 hrs; conditions: BT-549, 48 h; method in brief: as §2
MCF7 = test: Anticancer activity against human MCF7 cells after 48 hrs; conditions: MCF7, 48 h; method in brief: as §2
[1] = Anticancer activity against human Hs 578T cells after 48 hrs; method in brief: as §2
HT-29 = test: Anticancer activity against human HT-29 cells after 48 hrs; conditions: HT-29, 48 h; method in brief: as §2
MDA-MB-468 = test: Anticancer activity against human MDA-MB-468 cells after 48 hrs; conditions: MDA-MB-468, 48 h; method in brief: as §2
SW-620 = test: Anticancer activity against human SW620 cells after 48 hrs; conditions: SW-620, 48 h; method in brief: as §1
EKVX = test: Anticancer activity against human EKVX cells after 48 hrs; method in brief: as §2
CCRF-CEM = test: Anticancer activity against human CCRF-CEM cells after 48 hrs; method in brief: as §2
RXF 393 = test: Anticancer activity against human RXF393 cells after 48 hrs; conditions: RXF 393, 48 h; method in brief: as §1
HOP-62 = test: Anticancer activity against human HOP62 cells after 48 hrs; conditions: HOP-62, 48 h; method in brief: as §2
DU-145 = test: Anticancer activity against human DU145 cells after 48 hrs; conditions: DU-145, 48 h; method in brief: as §2
Malme-3M = test: Anticancer activity against human MALME-3M cells after 48 hrs; method in brief: as §2
NCI-H460 = test: Anticancer activity against human NCI-H460 cells after 48 hrs; conditions: NCI-H460, 48 h; method in brief: as §1
MDA-MB-435 = test: Anticancer activity against human MDA-MB-435 cells after 48 hrs; conditions: MDA-MB-435, 48 h; method in brief: as §2
KM12 = test: Anticancer activity against human KM12 cells after 48 hrs; conditions: KM12, 48 h; method in brief: as §2
SK-MEL-5 = test: Anticancer activity against human SK-MEL-5 cells after 48 hrs; conditions: SK-MEL-5, 48 h; method in brief: as §1
SN12C = test: Anticancer activity against human SN12C cells after 48 hrs; method in brief: as §1
SNB-19 = test: Anticancer activity against human SNB19 cells after 48 hrs; conditions: SNB-19, 48 h; method in brief: as §1
HCC 2998 = test: Anticancer activity against human HCC2998 cells after 48 hrs; conditions: HCC 2998, 48 h; method in brief: as §2
SK-MEL-2 = test: Anticancer activity against human SK-MEL-2 cells after 48 hrs; conditions: SK-MEL-2, 48 h; method in brief: as §1
[2] = read-out: LC50 (the source's name)

Cc1cc(O)c(C2=NN(c3ccc(S(N)(=O)=O)cc3)C(/C=C/c3ccccc3)C2)cc1Cl (stereo not given)
GI50 (SNB-75): 3.39 µM | TGI (SNB-75): 16.1 µM | CC50 (SNB-75; [2]): 44.4 µM | GI50 (OVCAR-4): 3.74 µM | LC50 (OVCAR-4): 48.6 µM | TGI (OVCAR-4): 18.9 µM | GI50 (RPMI-8226): 4.95 µM | LC50 (concentration for net 50% loss of initial cells) (RPMI-8226): 0.575 µM | TGI (RPMI-8226): 20.6 µM | GI50 (NCI-H23): 1.68 µM | LC50 (concentration killing 50% of initial cells) (NCI-H23): 35.4 µM | TGI (NCI-H23): 12.5 µM | GI50 (SF-268): 5.63 µM | LC50 (concentration killing 50% of initial cells) (SF-268): 46.7 µM | TGI (SF-268): 19.5 µM | GI50 (HOP-92): 2.36 µM | TGI (HOP-92): 8.48 µM | CC50 (HOP-92; [2]): 34 µM | GI50 (ACHN): 5.27 µM | TGI (ACHN): 21.9 µM | CC50 (ACHN; [2]): 67.2 µM | GI50 (OVCAR-3): 11.5 µM | LC50 (concentration giving 50% net loss of initial cells) (OVCAR-3): 70.2 µM | TGI (OVCAR-3): 28.4 µM | GI50 (HCT-15): 18.9 µM | CC50 (HCT-15; [2]): > 100 µM | GI50 (UACC-62): 2.89 µM | LC50 (UACC-62): 34 µM | TGI (UACC-62): 11.4 µM | GI50 (IGROV-1): 4.32 µM | LC50 (net 50% loss of initial cells) (IGROV-1): 68.7 µM | TGI (IGROV-1): 19.8 µM | GI50 (SF-539): 2.98 µM | LC50 (concentration causing net 50% loss of initial cells) (SF-539): 37.5 µM | TGI (SF-539): 14 µM | GI50 (BT-549): 6.12 µM | TGI (BT-549): 21.3 µM | CC50 (BT-549; [2]): 54.5 µM | GI50 (MCF7): 3.93 µM | LC50 (MCF7): 40.1 µM | TGI (MCF7): 16.1 µM | GI50 [1]: 12.3 µM | TGI [1]: 49.7 µM | CC50 [1, 2]: > 100 µM | GI50 (HT-29): 3.73 µM | TGI (HT-29): 14.7 µM | CC50 (HT-29; [2]): 38.3 µM | GI50 (MDA-MB-468): 3.94 µM | TGI (MDA-MB-468): 13.8 µM | CC50 (MDA-MB-468; [2]): 37.2 µM | GI50 (SW-620): 11.7 µM | TGI (SW-620): 31.3 µM | CC50 (SW-620; [2]): 84 µM | GI50 (EKVX): 14.2 µM | TGI (EKVX): 35.3 µM | CC50 (EKVX; [2]): 87.4 µM | GI50 (CCRF-CEM): 17.7 µM | LC50 (concentration causing net 50% loss of initial cells) (CCRF-CEM): > 100 µM | TGI (CCRF-CEM): 50 µM | GI50 (RXF 393): 6.69 µM | LC50 (RXF 393): 52.6 µM | TGI (RXF 393): 20.2 µM | GI50 (HOP-62): 3.94 µM | LC50 (concentration for 50% net loss of initial cells) (HOP-62): 37.5 µM | TGI (HOP-62): 14.1 µM | GI50 (DU-145): 14.1 µM | LC50 (concentration causing net 50% loss of initial cells) (DU-145): > 100 µM | TGI (DU-145): 38.6 µM | GI50 (Malme-3M): 3.01 µM | TGI (Malme-3M): 17.4 µM | CC50 (Malme-3M; [2]): 51.9 µM | GI50 (NCI-H460): 4.03 µM | LC50 (50% lethal concentration) (NCI-H460): 41.3 µM | TGI (NCI-H460): 17 µM | GI50 (MDA-MB-435): 8.87 µM | TGI (MDA-MB-435): 24 µM | CC50 (MDA-MB-435; [2]): 59.5 µM | GI50 (KM12): 11.7 µM | LC50 (concentration causing net 50% loss of initial cells) (KM12): > 100 µM | TGI (KM12): 34.8 µM | GI50 (SK-MEL-5): 4.23 µM | LC50 (SK-MEL-5): 40.5 µM | TGI (SK-MEL-5): 16.4 µM | GI50 (SN12C): 11.1 µM | LC50 (SN12C): 59.4 µM | TGI (SN12C): 25.6 µM | GI50 (SNB-19): 7.84 µM | TGI (SNB-19): 19.9 µM | CC50 (SNB-19; [2]): 44.7 µM | GI50 (HCC 2998): 9.89 µM | LC50 (net 50% loss of initial cells) (HCC 2998): 92.5 µM | TGI (HCC 2998): 30.3 µM | GI50 (SK-MEL-2): 16.8 µM | LC50 (SK-MEL-2): > 100 µM | TGI (SK-MEL-2): 58.2 µM
